KCNK3 block: human KCNK3 channel inhibition, primary screen. 0.84% of 340,000 active. B-score at 10 µM. CHO-KCNK3 thallium flux, FluxOR fluorescence; hits give low values. AID 602410;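 active means B-score under library mean minus 4 SD, starting fluorescence ratio at most library mean plus 5 SD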;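 further: more negative B-score means stronger inhibition of thallium flux through KCNK3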
Kir21 block: inhibitors of mouse Kir2.1 inward-rectifier potassium channel; P35561; HEK293-Kir2.1, FluxOR thallium flux fluorescence; hits give low values; B-score at 10 µM; 0.85% of 310,000 active; AID 1672;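 active means fluorescence ratio B-score at or below minus 3 SD of library scores, with starting-brightness B-score within 2 SD, cut at about -4.2 in these data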;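 further: channel flux triggered by added potassium and thallium sulfate stimulus; B-score of peak minus minimum fluorescence over baseline after thallium stimulus; more negative B-score means stronger Kir2.1 block with less thallium influx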
Target sequence (P35561 whole entry, looked up): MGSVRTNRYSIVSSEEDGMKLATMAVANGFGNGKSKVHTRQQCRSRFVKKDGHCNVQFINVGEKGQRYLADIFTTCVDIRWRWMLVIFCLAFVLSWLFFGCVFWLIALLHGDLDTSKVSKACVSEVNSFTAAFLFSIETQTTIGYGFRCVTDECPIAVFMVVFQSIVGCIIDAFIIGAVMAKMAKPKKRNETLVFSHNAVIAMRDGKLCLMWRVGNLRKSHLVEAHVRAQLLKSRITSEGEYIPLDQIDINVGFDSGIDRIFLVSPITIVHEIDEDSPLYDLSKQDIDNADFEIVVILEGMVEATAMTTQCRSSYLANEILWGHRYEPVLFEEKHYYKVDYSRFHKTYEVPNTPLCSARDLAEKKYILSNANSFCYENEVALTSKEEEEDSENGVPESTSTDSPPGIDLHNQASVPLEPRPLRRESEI
KCNQ1 block: human KCNQ1 channel inhibition; 1.3% of 310,000 active; AID 2642; P51787; B-score at 10 µM; CHO-K1 KCNQ1, FluxOR thallium flux fluorescence; hits give high values;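 active means compounds whose thallium flux B-score, printed positive for inhibition, exceeds three library SD while starting fluorescence stays within three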;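 further: channel opened by potassium depolarization with thallium stimulus after 20 min compound exposure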
KCNK9 inh: human KCNK9 channel inhibition. Q9NPC2. HEK293 KCNK9, FluxOR thallium flux fluorescence; hits give low values. B-score at 10 µM. 1.2% of 310,000 active. AID 488922;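 active means ratio B-score over 3 SD below the library mean, with starting fluorescence within 5 SD of its mean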;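 further: negative B-score means less thallium flux so channel inhibition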
KCNQ1 pot: potentiators or activators of human KCNQ1 potassium channel. P51787. CHO-K1 KCNQ1, thallium flux FluxOR fluorescence; hits give high values. B-score at 10 µM. 0.35% of 310,000 active. AID 2648;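 active means fluorescence ratio B-score, a plate-corrected score, at least three library SD, with initial intensity B-score within 5 SD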
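assay system = KCNQ1-transfected CHO-K1 cells | medium = assay buffer with matched DMSO | probe or stimulus = depolarizing K+/Tl+ stimulus, K2SO4 and Tl2SO4 each 12.5 mM in 5x stock | dosing = single dose | incubation = dye 90 min, compound 20 min, room temperature | detection = kinetic FluxOR fluorescence, 10 s baseline plus 110 s post-stimulus | evaluation = ratio B score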
hERG rescue: compounds protecting human hERG from proarrhythmic drug block | Q12809 | 0.51% of 310,000 active | activation (rescue from dofetilide block), less the hit threshold, % at 10 µM | CHO-hERG, FluxOR thallium flux, dofetilide IC70 present;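 active means activation above the mean of controls blocked by dofetilide plus 5 SD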;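 further: thallium influx through hERG after potassium depolarization seen as dye fluorescence rise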
KCNK3 confirm: human KCNK3 channel inhibition, confirmation assay. shares compounds with KCNK3 block. CHO-KCNK3 thallium flux, FluxOR fluorescence; 0% buffer, 100% carvedilol maximal block. ratio percent of control, % at 10 µM. 99% of 2,400 active. AID 651638;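 active means ratio percent of control, averaged over triplicates, above buffer control mean plus 5 SD, cut at about 64% in these data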;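 further: ratio is the fluorescence rise from min to max over baseline after thallium stimulus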
KCNK3 uninduced: KCNK3 inhibitor counter-screen hit in non-induced cells | shares compounds with KCNK3 block | thallium flux ratio (lower = more inhibition) at 10 µM | non-induced KCNK3 parental cells, FluxOR thallium flux; hits give low values | 40% of 2,400 active | AID 651747;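 active means thallium flux ratio, averaged over three wells, more than 5 SD below the buffer control mean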;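 further: host cells are CHO cells without KCNK3 induction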
Each line names hits and unclear results; the compound was inactive in the other large screens (follow-up assays come after a bar, where shown). An excerpt weighted towards active compounds, which were near 3.7% of everything screened.

C/C(=N\Nc1cccc2cccnc12)c1ccccc1O	KCNK3 block -10 | KCNK3 confirm 108 | KCNK3 uninduced inactive
CC(OC(=O)CCc1ccccc1)C(=O)Nc1ccc(Cl)cn1 (stereo not given)	none
COc1ccccc1OCCCn1c(C)c(C#N)c2ccccc21	KCNK3 block -10 | KCNK3 confirm 119 | KCNK3 uninduced 0.16
CCOC(=O)c1ccccc1NC(=O)c1c(O)c2ccccc2n(CC)c1=O	KCNK3 block -9.5 | KCNK3 confirm 112 | KCNK3 uninduced inactive
O=C(CCNS(=O)(=O)c1ccccc1F)N1CCN(C(c2ccccc2)c2ccccc2)CC1	KCNK3 block -8.9, KCNK9 inh -7.4 | KCNK3 confirm 101 | KCNK3 uninduced inactive
Nc1cc(=O)[nH]c(SCC(=O)N2CCN(S(=O)(=O)c3ccc4ccccc4c3)CC2)n1	none
CC(C)CC(C(=O)NC1CCCC1)N(Cc1cccs1)C(=O)c1snc(C(N)=O)c1N (stereo not given)	none
N=C1/C(=C\c2ccc(-c3ccc(C(=O)O)cc3)o2)C(=O)N=C2SC=C(c3ccccc3)N12	none
COc1ccc(OC)c2c1sc(=NC(=O)C1COc3ccccc3O1)n2C (stereo not given)	KCNK3 block -9.6 | KCNK3 confirm 108 | KCNK3 uninduced inactive
Cc1c(/C=N/NC(=O)c2ccc(O)cc2)c2ccccn2c1C(=O)c1ccc(F)cc1	none
Oc1cccc(-c2nc3ccc4ccccc4c3c3c2CCC3)c1	KCNK3 block -19 | KCNK3 confirm 111 | KCNK3 uninduced 0.15
O=S(=O)(N1CCCCC1)N1CCN(c2cc(Cl)ccc2Cl)CC1	KCNK3 block -9.2 | KCNK3 confirm 111 | KCNK3 uninduced inactive
N#Cc1c(N2CCCCC2)nc(N)c2c(N)nc3c(c12)CC(c1ccccc1)O3 (stereo not given)	KCNK3 block -9.5 | KCNK3 confirm 119 | KCNK3 uninduced 0.15
COc1ccc(/C(C)=N/N2C(=O)c3ccccc3NC2c2ccc(O)c(OC)c2)cc1 (stereo not given)	KCNK3 block -9.3 | KCNK3 confirm 99 | KCNK3 uninduced inactive
CC(C)(C)NC(=O)c1ccc(Sc2ccccc2)c([N+](=O)[O-])c1	KCNK3 block -9 | KCNK3 confirm 119 | KCNK3 uninduced inactive
CCC1(c2ccccc2)SCC(c2ccccc2)=NC1=O (stereo not given)	none (no result: Kir21 block, KCNQ1 block, KCNK9 inh, KCNQ1 pot, hERG rescue)
O=C(Nc1nncs1)C1CC(=O)N(CCc2ccc(F)cc2)C1 (stereo not given)	none
CC(O)CN1C(=O)C(CC(=O)Nc2ccc(Cl)cc2)SC1=Nc1ccccc1 (stereo not given)	KCNK3 block -9.5 | KCNK3 confirm 110 | KCNK3 uninduced inactive
COc1ccccc1C(=O)NNC(=S)Nc1ccccc1	none
COc1cc(C(=O)Nc2ccc(C)cc2)c(-n2cnnn2)cc1OC	none
COc1ccccc1NC(=O)c1nc(S(=O)(=O)Cc2ccccc2)ncc1Cl	none
Cc1ccc(NC(=O)C(=O)c2c(-c3ccccc3)cc3ccccn23)cc1S(=O)(=O)N1CCOCC1	KCNK3 block -10 | KCNK3 confirm 113 | KCNK3 uninduced inactive
Cc1ccc(C)c(S(=O)(=O)C(C#N)c2nc3ccccc3nc2N2CCOCC2)c1 (stereo not given)	none
COC(=O)CSc1nc(Cc2ccccc2)nc2ccccc12	KCNK3 block -8.7 | KCNK3 confirm 119 | KCNK3 uninduced inactive
Cc1ccccc1OCC(=O)OCC(=O)c1ccc[nH]1	none (no result: Kir21 block, KCNQ1 block, KCNK9 inh, KCNQ1 pot, hERG rescue)
